Laboratory results taken from ChEMBL document CHEMBL3271933, “Inhibitors of hepatic mixed function oxidase. 3. Inhibition of hepatic microsomal aniline hydroxylase and aminopyrine demethylase by 2,6- and 2,4-dihydroxyphenyl alkyl ketones and related compounds” (J Med Chem, 1977).
Structures can show the parent of a compound that is named as a salt. Activity calls are given as the source filed them. The rule behind the calls is not given here.

Tests used:
[1] = Inhibition of aminopyrine demethylase activity of mixed function oxidase system in Wistar rat liver microsomes assessed as conversion of aminopyrine to 4-aminoantipyrine after 20 mins; settings: read-out: I50
Summary of the method: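 Microsomes from phenobarbitone-pretreated male Wistar rats, with the same NADPH-generating cofactors. Incubation in 3.0 mL containing aminopyrine 1.5 μmol and 5.6 mg protein in pH 7.4 phosphate, 20 min. 4-Aminoantipyrine formed was assayed. Benzyl ethers added in DMSO; other inhibitors usually in water. I50 taken from 5–7 inhibitor levels, means of duplicates.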

[2] = Inhibition of aniline hydroxylase activity of mixed function oxidase system in Wistar rat liver microsomes assessed as conversion of aniline to p-aminophenol after 10 mins; settings: read-out: I50
[3] = test system: Mus musculus; assay: In vivo inhibition of mixed function oxidase system in mouse assessed as prolongation of hexobarbital-induced sleeping time at 100 mg/kg, ip pretreated for 10 mins followed by hexobarbital-challenge relative to control; design: scale not given: the % may be the effect or the level left; settings: route intraperitoneal
[4] = test system: Mus musculus; assay: In vivo inhibition of mixed function oxidase system in mouse assessed as increase in zoxazolamine-induced paralysis time at 100 mg/kg, ip pretreated for 10 mins followed by zoxazolamine-challenge relative to control; design: scale not given: the % may be the effect or the level left; settings: route intraperitoneal
[5] = species on record: Rattus norvegicus; assay: Inhibition of aniline hydroxylase activity of mixed function oxidase system in Wistar rat liver microsomes assessed as conversion of aniline to p-aminophenol at 10^-3 M after 10 mins

SMILES	IC50 [1]	IC50 [2]	Activity [3]	Activity [4]	inhibition [5]
O=Cc1c(O)cccc1O	650 µM	200 µM	–	–	–
CC(=O)c1c(O)cccc1O	140 µM	210 µM	190%	164%	–
CC(=O)c1c(O)cccc1OCc1ccccc1	80 µM	190 µM	170%	156%	–
CC(=O)c1ccc(O)cc1O	520 µM	700 µM	127%	77%	–
CCC(=O)c1ccc(OC)cc1O	170 µM	–	–	–	inactive
CCCC(C(=O)OCCN(CC)CC)(c1ccccc1)c1ccccc1 [PROADIFEN HYDROCHLORIDE]	6 µM	290 µM	–	–	–
CCC(=O)c1ccc(O)cc1O	160 µM	750 µM	–	–	–
CCCCOCCOCCOCc1cc2c(cc1CCC)OCO2 [PIPERONYL BUTOXIDE]	420 µM	420 µM	–	–	–
O=Cc1ccc(O)cc1O	1100 µM	1400 µM	–	–	–
COc1cccc(O)c1C(C)=O	90 µM	200 µM	233%	–	–
CC(=O)c1ccccc1O	320 µM	390 µM	–	–	–
